Data published in ChEMBL document CHEMBL3271976, “Cardenolide analogues. 2. 22-Methylenecard-14-enolides” (J Med Chem, 1977).
Activity calls are given as the source filed them. The calls are words filed in the database; no cut-off is given here.

What was measured:
[1] = Inhibition of rat brain sodium/potassium-transporting ATPase after 10 mins in presence of Mg2+ and Na+; settings: read-out: I50
How it was run: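 Rat brain Na+,K+-ATPase. The steroid was added to enzyme medium lacking K+ and preincubated 10 min, then KCl was added to start Na+,K+-ATPase activity. Basal activity from tubes with Mg2+ and Na+ only was subtracted from activity with Mg2+, Na+ and K+. I50 (M) is from two to four runs.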

[2] = Inhibition of rat brain sodium/potassium-transporting ATPase in presence of Mg2+ and Na+; settings: read-out: I50
How it was run: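 Rat brain Na+,K+-ATPase assayed with no preincubation of steroid and enzyme. Na+,K+-dependent activity was taken as activity with Mg2+, Na+ and K+ minus basal activity from tubes with Mg2+ and Na+ only. I50 (M) is from two to four runs.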

[3] = Solubility of the compound in propylene glycol; format: physicochemical
Cavia porcellus = species: Cavia porcellus; experiment: Inotropic activity at guinea pig left atria sodium/potassium-transporting ATPase up to 10^-4 M

Row | SMILES | IC50 [1] [nM] | IC50 [2] [nM] | solubility [3] | Activity (Cavia porcellus)
1 | C[C@@H]1O[C@@H](O[C@H]2C[C@@H](O)[C@]3(CO)[C@H]4[C@H](O)C[C@]5(C)[C@@H](C6=CC(=O)OC6)CC[C@]5(O)[C@@H]4CC[C@]3(O)C2)[C@H](O)[C@H](O)[C@H]1O [OUABAIN] | 40 | 500 |  | 
2 | C[C@H]1O[C@@H](O[C@H]2[C@@H](O)C[C@H](O[C@H]3[C@@H](O)C[C@H](O[C@H]4CC[C@@]5(C)[C@H](CC[C@@H]6[C@@H]5CC[C@]5(C)[C@@H](C7=CC(=O)OC7)CC[C@]65O)C4)O[C@@H]3C)O[C@@H]2C)C[C@H](O)[C@@H]1O [DIGITOXIN] | 240 | 700 |  | 
3 | C[C@]12CC[C@H](O)C[C@H]1CC[C@@H]1[C@@H]2CC[C@]2(C)[C@@H](C3=CC(=O)OC3)CC[C@]12O [DIGITOXIGENIN] | 500 | 460 |  | 
4 | C=C1C(=O)OC[C@H]1[C@H]1CC=C2[C@@H]3CC[C@@H]4C[C@@H](O)CC[C@]4(C)[C@H]3CC[C@@]21C | > 100000 | > 100000 | Insoluble | inactive
5 | C=C1C(=O)OC[C@@H]1[C@H]1CC=C2[C@@H]3CC[C@@H]4C[C@@H](O)CC[C@]4(C)[C@H]3CC[C@@]21C |  |  | Insoluble | inactive
6 | C[C@]12CC[C@H](O)C[C@H]1CC[C@H]1C3=CC[C@H](C4=CC(=O)OC4)[C@@]3(C)CC[C@@H]12 | 40000 | 63000 | Insoluble | inactive
